According to article PMC11364517 (Neuron, 2024):

What was measured:
[1] = system: GRABNE2m; conditions: read-out: apparent affinity values (EC50); n = 3
[2] = system: GRABNE2h; conditions: read-out: apparent affinity values (EC50); n = 3
[3] = system: GRABNE2m; experiment: Ligand selectivity of GRABNE2m expressed in HEK293T cells; type: cell-based; conditions: for fluorescence response of GRABNE2m to the ligand: HEK293T cells, trace amines and NE metabolites in full doses (Fig. S2C, S2D)
[4] = system: GRABNE2h; experiment: Ligand selectivity of GRABNE2h expressed in HEK293T cells; type: cell-based; conditions: for fluorescence response of GRABNE2h to the ligand: HEK293T cells, trace amines and NE metabolites in full doses (Fig. S2C, S2D)
[5] = system: optogenetically evoked NE release in the LC; experiment: Fiber photometry in the LC of freely moving TH-Cre mice during optogenetic; type: in vivo; conditions: i.p. injection; GRABNE2m and GRABNE2h
How it was run: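 Mice received hSyn-GRABNE2m or NE2h AAV plus Cre-dependent C1V1-YFP AAV (1 × 10¹³ genomic copies per ml) in the LC at 100 nl/min, 500 nl, under Avertin (500 mg/kg i.p.) or 1.5% isoflurane. LC fibres (105/125 μm) were implanted four weeks later. Photometry used a 473-nm laser, 25 μW at the fibre tip. Test compound was given i.p.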

Row | SMILES | fluorescence response of GRABNE2m to the ligand [3] | fluorescence response of GRABNE2h to the ligand [4] | also measured
1 | NC[C@H](O)c1ccc(O)c(O)c1 [NE, norepinephrine] |  |  | EC50 [1]: 0.38 µM; EC50 [2]: 0.19 µM
2 | NCCc1c[nH]c2ccc(O)cc12 [serotonin] | do not respond | do not respond | 
3 | NCCc1ccc(O)c(O)c1 [DA, dopamine] |  |  | EC50 [1]: 20 µM; EC50 [2]: 9 µM
4 | NCCc1c[nH]cn1 [histamine] | do not respond | do not respond | 
5 | N[C@@H](CCC(=O)O)C(=O)O [glutamate, L-Glutamic acid] | do not respond | do not respond | 
6 | COc1cc(C(O)CN)ccc1O (stereo not shown) [normetanephrine] | not respond | not respond | 
7 | NCCc1ccccc1 [phenethylamine] | not respond | not respond | 
8 | NCCCC(=O)O [γ-aminobutyric acid] | do not respond | do not respond | 
9 | CCc1cc(Cl)c(OC)c(C(=O)NC[C@@H]2CCCN2CC)c1O [eticlopride] |  |  | effect on decay kinetics of the optogenetically evoked response [5]: no effect
10 | NCCc1ccc(O)cc1 [tyramine] | not respond | not respond | 
11 | CC(=O)OCC[N+](C)(C)C [acetylcholine] | do not respond | do not respond | 
12 | CC(C)NCC(O)c1ccc(O)c(O)c1 (stereo not shown) [isoprenaline] | do not respond | do not respond | 
13 | COC(=O)[C@@H]1[C@H]2C[C@H]3c4[nH]c5ccccc5c4CCN3C[C@@H]2CC[C@@H]1O [yohimbine] |  |  | block of the NE-induced response of GRABNE2m ([3]; HEK293T cells (Fig. S2D)): blocked; block of the NE-induced response of GRABNE2h ([4]; HEK293T cells (Fig. S2D)): blocked
14 | COc1cc(C(O)C(=O)O)ccc1O (stereo not shown) [vanillylmandelic acid] | not respond | not respond | 
15 | Fc1ccc(C(OCCN2CCN(CCCc3ccccc3)CC2)c2ccc(F)cc2)cc1 [GBR-12909] |  |  | effect on decay kinetics of the optogenetically evoked response [5]: no effect
16 | NCC(O)c1ccc(O)cc1 (stereo not shown) [octopamine] | not respond | not respond | 
17 | Nc1ncnc2c1ncn2[C@@H]1O[C@H](CO)[C@@H](O)[C@H]1O [adenosine] | do not respond | do not respond | 
18 | COc1cc(C(O)CO)ccc1O (stereo not shown) [3-methoxy-4-hydroxyphenylglycol] | not respond | not respond | 
